Test results from ChEMBL document CHEMBL2331520, “Synthesis, surface tension properties and antibacterial activities of amphiphilic D-galactopyranose derivatives” (Eur J Med Chem, 2013).
Values after ≈ are worked out from the molar mass of the structure shown.

Tested on: Enterobacter cloacae
Experiment: Antibacterial activity against Enterobacter cloacae ATCC 13047 assessed as growth inhibition at 30 degC after 24 hrs by liquid broth dilution method
Type: functional
Settings: ATCC 13047, 24 h
How it was run: (§1)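 Strains kept at -80 °C in LB broth with 20% glycerol and grown from 1% (v/v) stock in nutritive broth (yeast extract 1 g/L, meat extract 2 g/L, peptone 5 g/L, NaCl 5 g/L) at 30 °C. Overnight culture adjusted to 0.5 McFarland (~1.5 × 10⁸ cfu/mL). Compound stock 1 g/L in DMSO, serially diluted in broth 1:2 to 1:512, mixed 1:1 with inoculum. Incubation 24 h, 150 rpm, 30 °C. OD600 read; MIC = lowest concentration with no OD increase in all replicates versus negative control.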

MIC [µg/mL] | Compound
62.5 (≈ 126 µM) | CCCCCCCCCCCCOCC#CCOC[C@H]1O[C@@H]2OC(C)(C)O[C@@H]2[C@H]2OC(C)(C)O[C@H]21
62.5 (≈ 120 µM) | CCCCCCCCCCCCOc1ccc(OC[C@H]2O[C@@H]3OC(C)(C)O[C@@H]3[C@H]3OC(C)(C)O[C@H]32)cc1
62.5 (≈ 171 µM) | CCCCCCCCOCCCCOC[C@H]1O[C@H](O)[C@H](O)[C@@H](O)[C@H]1O
62.5 (≈ 173 µM) | CCCCCCCCOCC#CCOC[C@H]1O[C@H](O)[C@H](O)[C@@H](O)[C@H]1O

Tested on: Escherichia coli
Experiment: Antibacterial activity against Escherichia coli ATCC 10536 assessed as growth inhibition at 30 degC after 24 hrs by liquid broth dilution method
Type: functional
Settings: ATCC 10536, 24 h
How it was run: as §1

MIC [µg/mL] | Compound
62.5 (≈ 126 µM) | CCCCCCCCCCCCOCC#CCOC[C@H]1O[C@@H]2OC(C)(C)O[C@@H]2[C@H]2OC(C)(C)O[C@H]21
62.5 (≈ 120 µM) | CCCCCCCCCCCCOc1ccc(OC[C@H]2O[C@@H]3OC(C)(C)O[C@@H]3[C@H]3OC(C)(C)O[C@H]32)cc1
62.5 (≈ 171 µM) | CCCCCCCCOCCCCOC[C@H]1O[C@H](O)[C@H](O)[C@@H](O)[C@H]1O
62.5 (≈ 173 µM) | CCCCCCCCOCC#CCOC[C@H]1O[C@H](O)[C@H](O)[C@@H](O)[C@H]1O

Tested on: Micrococcus luteus
Experiment: Antibacterial activity against Micrococcus luteus CIP 53.45 assessed as growth inhibition at 30 degC after 24 hrs by liquid broth dilution method
Type: functional
Settings: CIP 53.45, 24 h
How it was run: as §1

MIC [µg/mL] | Compound
31.2 (≈ 60 µM) | CCCCCCCCCCCCOc1ccc(OC[C@H]2O[C@@H]3OC(C)(C)O[C@@H]3[C@H]3OC(C)(C)O[C@H]32)cc1
62.5 (≈ 171 µM) | CCCCCCCCOCCCCOC[C@H]1O[C@H](O)[C@H](O)[C@@H](O)[C@H]1O
62.5 (≈ 173 µM) | CCCCCCCCOCC#CCOC[C@H]1O[C@H](O)[C@H](O)[C@@H](O)[C@H]1O

Tested on: Geobacillus stearothermophilus
Experiment: Antibacterial activity against Bacillus stearothermophilus ATTC 12980 assessed as growth inhibition at 30 degC after 24 hrs by liquid broth dilution method
Type: functional
Settings: ATTC 12980, 24 h
How it was run: as §1

MIC [µg/mL] | Compound
15.6 (≈ 31.4 µM) | CCCCCCCCCCCCOCC#CCOC[C@H]1O[C@@H]2OC(C)(C)O[C@@H]2[C@H]2OC(C)(C)O[C@H]21
62.5 (≈ 120 µM) | CCCCCCCCCCCCOc1ccc(OC[C@H]2O[C@@H]3OC(C)(C)O[C@@H]3[C@H]3OC(C)(C)O[C@H]32)cc1
62.5 (≈ 171 µM) | CCCCCCCCOCCCCOC[C@H]1O[C@H](O)[C@H](O)[C@@H](O)[C@H]1O
62.5 (≈ 173 µM) | CCCCCCCCOCC#CCOC[C@H]1O[C@H](O)[C@H](O)[C@@H](O)[C@H]1O

Tested on: Pseudomonas aeruginosa
Experiment: Antibacterial activity against Pseudomonas aeruginosa CIP A22 assessed as growth inhibition at 30 degC after 24 hrs by liquid broth dilution method
Type: functional
Settings: CIP A22, 24 h
How it was run: as §1

MIC [µg/mL] | Compound
62.5 (≈ 126 µM) | CCCCCCCCCCCCOCC#CCOC[C@H]1O[C@@H]2OC(C)(C)O[C@@H]2[C@H]2OC(C)(C)O[C@H]21
125 (≈ 240 µM) | CCCCCCCCCCCCOc1ccc(OC[C@H]2O[C@@H]3OC(C)(C)O[C@@H]3[C@H]3OC(C)(C)O[C@H]32)cc1
62.5 (≈ 171 µM) | CCCCCCCCOCCCCOC[C@H]1O[C@H](O)[C@H](O)[C@@H](O)[C@H]1O
125 (≈ 347 µM) | CCCCCCCCOCC#CCOC[C@H]1O[C@H](O)[C@H](O)[C@@H](O)[C@H]1O

Tested on: Citrobacter freundii
Experiment: Antibacterial activity against Citrobacter freundii ATCC 6750 assessed as growth inhibition at 30 degC after 24 hrs by liquid broth dilution method
Type: functional
Settings: ATCC 6750, 24 h
How it was run: as §1

MIC [µg/mL] | Compound
62.5 (≈ 126 µM) | CCCCCCCCCCCCOCC#CCOC[C@H]1O[C@@H]2OC(C)(C)O[C@@H]2[C@H]2OC(C)(C)O[C@H]21
62.5 (≈ 120 µM) | CCCCCCCCCCCCOc1ccc(OC[C@H]2O[C@@H]3OC(C)(C)O[C@@H]3[C@H]3OC(C)(C)O[C@H]32)cc1
125 (≈ 343 µM) | CCCCCCCCOCCCCOC[C@H]1O[C@H](O)[C@H](O)[C@@H](O)[C@H]1O
125 (≈ 347 µM) | CCCCCCCCOCC#CCOC[C@H]1O[C@H](O)[C@H](O)[C@@H](O)[C@H]1O

Tested on: Mycolicibacterium smegmatis
Experiment: Antibacterial activity against Mycobacterium smegmatis CIP 73.26 assessed as growth inhibition at 37 degC after 24 hrs by liquid broth dilution method
Type: functional
Settings: CIP 73.26, 24 h
How it was run: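 Inoculum at 0.5 McFarland (~1.5 × 10⁸ cfu/mL). DMSO stock (1 g/L) serially diluted in the same medium 1:2 to 1:512. Shaken 24 h at 150 rpm, 37 °C. MIC = lowest concentration with no OD600 rise in any replicate versus negative control.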

MIC [µg/mL] | Compound
62.5 (≈ 126 µM) | CCCCCCCCCCCCOCC#CCOC[C@H]1O[C@@H]2OC(C)(C)O[C@@H]2[C@H]2OC(C)(C)O[C@H]21
62.5 (≈ 120 µM) | CCCCCCCCCCCCOc1ccc(OC[C@H]2O[C@@H]3OC(C)(C)O[C@@H]3[C@H]3OC(C)(C)O[C@H]32)cc1
62.5 (≈ 171 µM) | CCCCCCCCOCCCCOC[C@H]1O[C@H](O)[C@H](O)[C@@H](O)[C@H]1O
62.5 (≈ 173 µM) | CCCCCCCCOCC#CCOC[C@H]1O[C@H](O)[C@H](O)[C@@H](O)[C@H]1O

Tested on: not listed separately
Experiment: Gamma critical micelle concentration of the compound by wilhelmy method
Type: physicochemical
Settings: not given
How it was run: (§2)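 Wilhelmy plate method at 293 K. Concentrated solution added stepwise from a syringe into ultrapure water, stirred gently 30 s after each addition, then equilibrium surface tension read. Each value is the mean of at least three measurements (SD within ±1.5% of mean). Transducer precision 0.1 mN/m; platinum plate flame-cleaned. Surface tension plotted against molar concentration to give CMC and γCMC.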

gammaCMC [mN/meter] | Compound
30 | CCCCCCCCOCCCCOC[C@H]1O[C@H](O)[C@H](O)[C@@H](O)[C@H]1O
30 | CCCCCCCCOCC#CCOC[C@H]1O[C@H](O)[C@H](O)[C@@H](O)[C@H]1O

Tested on: Dickeya chrysanthemi
Experiment: Antibacterial activity against Erwinia chrysanthemi EC3937 assessed as growth inhibition at 30 degC after 24 hrs by liquid broth dilution method
Type: functional
Settings: EC3937, 24 h
How it was run: as §1

MIC [µg/mL] | Compound
62.5 (≈ 126 µM) | CCCCCCCCCCCCOCC#CCOC[C@H]1O[C@@H]2OC(C)(C)O[C@@H]2[C@H]2OC(C)(C)O[C@H]21
62.5 (≈ 120 µM) | CCCCCCCCCCCCOc1ccc(OC[C@H]2O[C@@H]3OC(C)(C)O[C@@H]3[C@H]3OC(C)(C)O[C@H]32)cc1
62.5 (≈ 171 µM) | CCCCCCCCOCCCCOC[C@H]1O[C@H](O)[C@H](O)[C@@H](O)[C@H]1O
62.5 (≈ 173 µM) | CCCCCCCCOCC#CCOC[C@H]1O[C@H](O)[C@H](O)[C@@H](O)[C@H]1O

Tested on: Sinorhizobium meliloti
Experiment: Antibacterial activity against Sinorhizobium meliloti Rm1021 assessed as growth inhibition at 30 degC after 24 hrs by liquid broth dilution method
Type: functional
Settings: Rm1021, 24 h
How it was run: as §1

MIC [µg/mL] | Compound
62.5 (≈ 126 µM) | CCCCCCCCCCCCOCC#CCOC[C@H]1O[C@@H]2OC(C)(C)O[C@@H]2[C@H]2OC(C)(C)O[C@H]21
62.5 (≈ 120 µM) | CCCCCCCCCCCCOc1ccc(OC[C@H]2O[C@@H]3OC(C)(C)O[C@@H]3[C@H]3OC(C)(C)O[C@H]32)cc1
62.5 (≈ 171 µM) | CCCCCCCCOCCCCOC[C@H]1O[C@H](O)[C@H](O)[C@@H](O)[C@H]1O
62.5 (≈ 173 µM) | CCCCCCCCOCC#CCOC[C@H]1O[C@H](O)[C@H](O)[C@@H](O)[C@H]1O

Tested on: Staphylococcus aureus
Experiment: Antibacterial activity against Staphylococcus aureus subsp aureus CIP 53.154 assessed as growth inhibition at 30 degC after 24 hrs by liquid broth dilution method
Type: functional
Settings: CIP 53.154, 24 h
How it was run: as §1

MIC [µg/mL] | Compound
125 (≈ 252 µM) | CCCCCCCCCCCCOCC#CCOC[C@H]1O[C@@H]2OC(C)(C)O[C@@H]2[C@H]2OC(C)(C)O[C@H]21
125 (≈ 240 µM) | CCCCCCCCCCCCOc1ccc(OC[C@H]2O[C@@H]3OC(C)(C)O[C@@H]3[C@H]3OC(C)(C)O[C@H]32)cc1
125 (≈ 343 µM) | CCCCCCCCOCCCCOC[C@H]1O[C@H](O)[C@H](O)[C@@H](O)[C@H]1O
125 (≈ 347 µM) | CCCCCCCCOCC#CCOC[C@H]1O[C@H](O)[C@H](O)[C@@H](O)[C@H]1O

Tested on: not listed separately
Experiment: Critical micelle concentration of the compound by wilhelmy method
Type: physicochemical
Settings: not given
How it was run: as §2

CMC [mmol/L] | Compound
0.3 | CCCCCCCCOCCCCOC[C@H]1O[C@H](O)[C@H](O)[C@@H](O)[C@H]1O
0.06 | CCCCCCCCOCC#CCOC[C@H]1O[C@H](O)[C@H](O)[C@@H](O)[C@H]1O
